Experiment [1] addresses T1, Vitamin D3 receptor (Homo sapiens) (UniProt P11473).
T1 sequence (whole entry): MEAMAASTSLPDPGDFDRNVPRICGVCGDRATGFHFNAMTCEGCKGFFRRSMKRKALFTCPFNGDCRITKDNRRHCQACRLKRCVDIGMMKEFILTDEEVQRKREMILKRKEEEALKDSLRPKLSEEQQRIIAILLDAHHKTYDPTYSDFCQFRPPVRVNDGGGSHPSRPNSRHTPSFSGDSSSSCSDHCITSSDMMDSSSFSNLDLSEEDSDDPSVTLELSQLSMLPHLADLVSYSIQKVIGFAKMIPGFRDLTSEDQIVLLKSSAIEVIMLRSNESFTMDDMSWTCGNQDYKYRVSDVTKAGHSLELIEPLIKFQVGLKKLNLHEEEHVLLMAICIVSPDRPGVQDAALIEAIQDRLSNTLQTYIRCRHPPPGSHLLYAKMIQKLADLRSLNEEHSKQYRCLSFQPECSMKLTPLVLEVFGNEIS
The experiment is described as follows: Activation of VDR (unknown origin) transfected in CHO-K1 cells assessed as luciferase activity at 5 uM measured after 24 hrs by Steady-Glo luciferase assay. It counts as cell-based. The following applies: filed as activator. The method in brief: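 CHO-K1 cells transfected with a VDRE-driven luciferase reporter, then treated with compounds at 5 μM in lipid-free medium. 25(OH)D3 run in parallel as control, DMSO as negative control. Luciferase read-out, mean ± SD.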

In experiment [2] the test system is CHO-K1. Briefly: Downregulation of SCAP protein level in wild type CHO-K1 cells at 15 uM measured after 24 hrs by Western blot analysis. As to conditions: Cricetulus griseus. It counts as functional, cell-based. The method in brief: (§1)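 Wild-type CHO-K1 cells or CHO-K1 cells overexpressing FLAG-SCAP(1–767) held in lipid-free medium with 15 μM compound for 24 h. Lysis in RIPA with protease inhibitors, 20 000g spin, BCA protein assay, SDS-PAGE and immunoblot. Endogenous SCAP probed with anti-hamster SCAP, the overexpressed form with anti-FLAG M2, actin as loading control. HRP chemiluminescence detection.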

Experiment [3] deals with CHO-K1. Briefly: Downregulation of SCAP protein level in CHO-K1 cells harbouring FLAG-SCAP (1 to 767 residues) at 15 uM measured after 24 hrs by Western blot analysis. It counts as functional, cell-based. As to conditions: Cricetulus griseus. In short, it runs like this: as §1
A general note: Immunoblotting shows a protein as a band on a membrane.

Experiment [4] has as its system CHO-K1. The experiment is described as follows: Inhibition of SREBP/SCAP (unknown origin) transfected with CHO-K1 cells cotransfected with pSRE-Luc/pAC-beta-gal at 5 uM measured after 24 hrs by Steady-Glo luciferase assay. The following applies: Homo sapiens. It counts as cell-based. The method in brief:
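CHO-K1 cells transfected with an SRE-controlled luciferase reporter, exposed to compounds at 5 μM in lipid-free medium. 25(OH)D3 tested alongside as control. Luciferase signal reported as mean ± SD.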

Experiment [5] is described as follows: Inhibition of SREBP/SCAP (unknown origin) transfected with CHO-K1 cells cotransfected with pSRE-Luc/pAC-beta-gal measured after 24 hrs by Steady-Glo luciferase assay. It counts as cell-based. The following applies: CHO-K1, 24 h. In short, it runs like this:
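IC50 taken from a dose-response in CHO-K1 cells transfected with an SRE-driven luciferase reporter. Cells were treated with various compound concentrations in lipid-free medium. Luciferase read-out, mean ± SD.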

Broadly, the IC50 is the point on the concentration scale where inhibition reaches its midpoint. A higher IC50 goes with a need for much substance.

SMILES strings stand for the structures. The source made the active and inactive calls. No cut-off for these calls is given here.

In the case of `C[C@H](CCC(F)(F)C(C)(C)O)[C@H]1CC[C@H]2/C(=C/Cn3nnc(-c4ccc(Cl)cc4)n3)CCC[C@]12C`, in experiment [1], the result was Active.
Consider `C=C1CC[C@H](O)C/C1=C/C=C1\CCC[C@]2(C)[C@@H]([C@H](C)CCCC(C)(C)O)CC[C@@H]12`, for which the result in the experiment with CHO-K1 [2] and in the experiment with CHO-K1 [3] was Active.
On to `C[C@H](CCC(F)(F)C(C)(C)O)[C@H]1CC[C@H]2/C(=C/Cn3nnc(-c4ccc(C(F)(F)F)cc4)n3)CCC[C@]12C`, for which the outcome in experiment [1] was Active.
On to `Cc1cccc(-c2nnnn2C/C=C2\CCC[C@]3(C)[C@@H]([C@H](C)CCC(F)(F)C(C)(C)O)CC[C@@H]23)c1`, for which the result with CHO-K1 [2] and in the experiment on CHO-K1 [3] was Active. Further, in the experiment with CHO-K1 [4], the inhibition result is “Active”. In addition, 1400 nM corresponded to half-maximal inhibition in experiment [5] (IC50).
Consider `Cc1ccc(-c2nnnn2C/C=C2\CCC[C@]3(C)[C@@H]([C@H](C)CCC(F)(F)C(C)(C)O)CC[C@@H]23)cc1`, for which the outcome in experiment [1] was Active.
Same read-out and setting: the same measure for `C[C@H](CCC(F)(F)C(C)(C)O)[C@H]1CC[C@H]2/C(=C/Cn3nnnc3-c3ccc(Cl)cc3)CCC[C@]12C`: “Active”.
Consider `C[C@H](CCC(F)(F)C(C)(C)O)[C@H]1CC[C@H]2/C(=C/Cn3nnc(-c4ccccc4Cl)n3)CCC[C@]12C`, for which the result in the experiment with CHO-K1 [2] and in the experiment on CHO-K1 [3] was Active. In addition, the inhibition entry with CHO-K1 [4] is “Active”. Further, in experiment [5], the IC50 amounted to 2000 nM.
For the compound `C[C@H](CCC(F)(F)C(C)(C)O)[C@H]1CC[C@H]2/C(=C/Cn3nnnc3-c3ccc(C(F)(F)F)cc3)CCC[C@]12C`, in experiment [1], the outcome was Active.
On the same count and under the same terms, then `Cc1ccc(-c2nnn(C/C=C3\CCC[C@]4(C)[C@@H]([C@H](C)CCC(F)(F)C(C)(C)O)CC[C@@H]34)n2)cc1`, with “Active”.
Consider `C[C@H](CCC(F)(F)C(C)(C)O)[C@H]1CC[C@H]2/C(=C/Cn3nnnc3-c3ccccc3)CCC[C@]12C`, for which the result with CHO-K1 [2] and in the experiment on CHO-K1 [3] was Active. The IC50 in experiment [5] is 3500 nM.

Values taken from ChEMBL document CHEMBL5329185, “Structure-activity relationship studies on vitamin D-based selective SREBP/SCAP inhibitor KK-052” (RSC Med Chem, 2023).
